Assay results from publication PMC4569680 (Advances in Therapy, 2015).
Like-named read-outs stand apart in the source and are kept apart here. Marks after values point to notes of the source that are not given here.

Key:
[1] = type: in vivo, human; conditions: for AR (accumulation ratio): AUC0–24h Day 16 / AUC0–24h Day 1, mean (SD)
Procedure, shortened: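 Patients received 25–400 mg QD or placebo on Day 1 and Days 3–16, fasted overnight, with a standardized breakfast within 10 min. Venous blood was drawn at 0, 0.5, 1, 1.5, 2, 3, 4, 6, 8 and 12 h on Days 1 and 16, and before breakfast on Days 2, 17 and 18. Drug was measured by HPLC-MS/MS, range 1–2000 ng/mL. AR = AUC0–24h Day 16/Day 1; linearity factor = AUC0–24h Day 16/AUC0–∞ Day 1.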

[2] = 24-h urinary excretion rate of unchanged canagliflozin; type: in vivo, human; conditions: for Urinary excretion rate: mean (SD)
Procedure, shortened: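 Urine was collected 0–24 h on Days 1 and 16 during once-daily dosing at 25, 100, 200 or 400 mg, given on Day 1 and Days 3–16 between 8:00 and 9:00 a.m. A standardized breakfast followed within 10 min. Unchanged drug was measured by solid-phase extraction and HPLC-MS/MS with a 13C6-labelled internal standard. The validated range was 1–2000 ng/mL.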

[3] = tested on: Japanese patients with T2DM; test: Urinary glucose excretion; type: in vivo, human; conditions: for mean change from baseline in UGE0–24h: Day 1
Procedure, shortened: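 Urine was collected in timed intervals (0–2 through 13–24 h) on Days 0, 1 and 16, and as 0–24 h pools on Days 2–6, 15, 17 and 18. Dosing was 25–400 mg or placebo QD on Day 1 and Days 3–16. Change from the Day 0 single-blind placebo baseline was determined on each collection day.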

[4] = tested on: Japanese patients with T2DM; test: Renal threshold for glucose excretion; type: in vivo, human; conditions: Days 1 and 16, versus baseline Day 0
Procedure, shortened: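 RTG was calculated post hoc for Days 0, 1 and 16 from measured plasma glucose, UGE and estimated glomerular filtration rate. Day 0 was a single-blind placebo baseline after an overnight fast; standardized meals were given at about 0, 4.5 and 10.5 h post-dose.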

[5] = tested on: Japanese patients with T2DM; test: Adverse events; type: in vivo, human
[6] = tested on: Japanese patients with T2DM; test: Urinary electrolyte excretion in 24 hours; type: in vivo, human
Procedure, shortened: (§1)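 Volume-related safety was followed as changes from baseline in blood and urinary laboratory parameters: urine volume, sodium excretion, urine and serum osmolality, and hematocrit. Vital signs covered blood pressure, pulse rate and body temperature. Patients received 25–400 mg QD or placebo on Day 1 and Days 3–16 with standardized meals. Urine was collected in timed intervals or 0–24 h pools.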

[7] = tested on: Japanese patients with T2DM; test: Volume-related safety; type: in vivo, human
Procedure, shortened: as §1

[8] = cited from earlier work
[9] = 25 mg QD repeated dose, Day 16, mean (SD), n = 12
[10] = 25 mg single dose, Day 1, mean (SD), n = 12
[11] = 100 mg QD repeated dose, Day 16, mean (SD), n = 12
[12] = 100 mg single dose, Day 1, mean (SD), n = 12
[13] = 200 mg QD repeated dose, Day 16, mean (SD), n = 14
[14] = 200 mg single dose, Day 1, mean (SD), n = 14
[15] = 400 mg QD repeated dose, Day 16, mean (SD), n = 13
[16] = 400 mg single dose, Day 1, mean (SD), n = 13
[17] = canagliflozin groups pooled, 2 cases in 2 of 51 patients

SMILES: Cc1ccc([C@@H]2O[C@H](CO)[C@@H](O)[C@H](O)[C@H]2O)cc1Cc1ccc(-c2ccc(F)cc2)s1 [Canagliflozin]
- AUC0–24h [1, 9]: 1556 (387) ng·h/mL
- C max [1, 9]: 263 (91) ng/mL
- t 1/2 [1, 9]: 14.21 (7.46) h
- t max ([1]; 25 mg QD repeated dose, Day 16, median [min–max], n = 12): 1.0 [1.0–3.0] h
- AUC0–24h [1, 10]: 1295 (240) ng·h/mL
- C max [1, 10]: 248 (55) ng/mL
- t 1/2 [1, 10]: 10.70 (1.76) h
- t max ([1]; 25 mg single dose, Day 1, median [min–max], n = 12): 1.0 [1.0–2.0] h
- AR (accumulation ratio) ([1]; 25 mg, n = 12): 1.19 (0.12)
- AUC0–24h [1, 11]: 6635 (1367) ng·h/mL
- C max [1, 11]: 1136 (330) ng/mL
- t 1/2 [1, 11]: 11.81 (3.22) h
- t max ([1]; 100 mg QD repeated dose, Day 16, median [min–max], n = 12): 1.0 [1.0–1.5] h
- AUC0–24h [1, 12]: 5468 (899) ng·h/mL
- C max [1, 12]: 1126 (228) ng/mL
- t 1/2 [1, 12]: 10.22 (1.89) h
- t max ([1]; 100 mg single dose, Day 1, median [min–max], n = 12): 1.0 [1.0–1.5] h
- AR (accumulation ratio) ([1]; 100 mg, n = 12): 1.21 (0.12)
- t 1/2 ([1]; 200 mg QD repeated dose, Day 16, mean (SD), n = 13): 16.16 (5.87)^c h
- AUC0–24h [1, 13]: 16,716 (5464) ng·h/mL
- C max [1, 13]: 2688 (805) ng/mL
- t max ([1]; 200 mg QD repeated dose, Day 16, median [min–max], n = 14): 1.3 [1.0–1.5] h
- AUC0–24h [1, 14]: 11,991 (3042) ng·h/mL
- C max [1, 14]: 2304 (539) ng/mL
- t 1/2 [1, 14]: 13.26 (4.96) h
- t max ([1]; 200 mg single dose, Day 1, median [min–max], n = 14): 1.0 [1.0–1.5] h
- AR (accumulation ratio) ([1]; 200 mg, n = 14): 1.38 (0.17)
- t 1/2 ([1]; 400 mg QD repeated dose, Day 16, mean (SD), n = 12): 15.76 (5.56)^d h
- AUC0–24h [1, 15]: 30,766 (7916) ng·h/mL
- C max [1, 15]: 5236 (1123) ng/mL
- t max ([1]; 400 mg QD repeated dose, Day 16, median [min–max], n = 13): 1.0 [1.0–1.5] h
- AUC0–24h [1, 16]: 21,836 (4983) ng·h/mL
- C max [1, 16]: 5028 (1733) ng/mL
- t 1/2 [1, 16]: 12.15 (2.34) h
- t max ([1]; 400 mg single dose, Day 1, median [min–max], n = 13): 1.0 [1.0–3.0] h
- AR (accumulation ratio) ([1]; 400 mg, n = 13): 1.42 (0.29)
- mean accumulation ratios (ARs) ([1]; AUC0–24h Day 16 / AUC0–24h Day 1, across doses 25–400 mg): 1.19–1.42
- linearity factors ([1]; AUC0–24h Day 16 / AUC0–∞ Day 1, any dose (25, 100, 200, 400 mg)): ~1
- elimination half-life (t 1/2) ([1]; Day 1, across doses 25–400 mg): 10.22 to 13.26 h
- elimination half-life (t 1/2) ([1]; Day 16, across doses 25–400 mg): 11.81 to 16.16 h
- t max ([1]; Day 16, across doses 25–400 mg): 1.0 to 1.3 h
- plasma concentration reaches steady state ([1]; repeated QD dosing from Day 3, all doses): ≤ 7 days
- Urinary excretion rate ([2]; 25 mg QD repeated dose, Day 16, 0–24 h, n = 12): 0.599 (0.183) %
- Urinary excretion rate ([2]; 25 mg single dose, Day 1, 0–24 h, n = 12): 0.387 (0.070) %
- Urinary excretion rate ([2]; 100 mg QD repeated dose, Day 16, 0–24 h, n = 12): 0.641 (0.204) %
- Urinary excretion rate ([2]; 100 mg single dose, Day 1, 0–24 h, n = 12): 0.384 (0.084) %
- Urinary excretion rate ([2]; 200 mg QD repeated dose, Day 16, 0–24 h, n = 14): 0.614 (0.195) %
- Urinary excretion rate ([2]; 200 mg single dose, Day 1, 0–24 h, n = 14): 0.424 (0.107) %
- Urinary excretion rate ([2]; 400 mg QD repeated dose, Day 16, 0–24 h, n = 13): 0.495 (0.153) %
- Urinary excretion rate ([2]; 400 mg single dose, Day 1, 0–24 h, n = 13): 0.385 (0.097) %
- 24-h urinary excretion rate of unchanged canagliflozin ([2]; Day 1, means at each dose): approximately 0.4%
- 24-h urinary excretion rate of unchanged canagliflozin ([2]; Day 16, means at each dose): 0.5–0.6%
- UGE after the last administration ([3]; 24–48 and 48–72 h after the last administration, ≥100 mg): increase in UGE was detected
- mean change from baseline in UGE0–24h ([3]; 25-mg group): approximately 60 g/day
- mean change from baseline in UGE0–24h ([3]; 100–400-mg groups): 80 to 110 g/day
- RTG0–24h [4]: decreased
- nasopharyngitis, patients with AE ([5]; canagliflozin groups pooled, 1 case in 1 of 51 patients): 2.0%
- dizziness, patients with AE [5, 17]: 3.9%
- toothache, patients with AE [5, 17]: 3.9%
- urine ketone body present, patients with AE ([5]; canagliflozin groups pooled, 3 cases in 3 of 51 patients): 5.9%
- anemia, patients with AE ([5]; canagliflozin groups pooled, 4 cases in 4 of 51 patients): 7.8%
- diarrhea, patients with AE ([5]; canagliflozin groups pooled, 6 cases in 5 of 51 patients): 9.8%
- occult blood positive, patients with AE ([5]; canagliflozin groups pooled, 14 cases in 12 of 51 patients): 23.5%
- urinary ketones observed ([5]; canagliflozin-treated groups, all mild): 3 patients
- urinary ketones observed ([5]; dose of 200 mg): 2 cases
- urinary ketones observed ([5]; dose of 400 mg): 1 case
- tolerability ([5]; short-term study, patients with T2DM, 25–400 mg): well tolerated
- AEs related to skin disorders ([5]; whole study): not observed
- urinary sodium excretion ([6]; Day 1, reversed within a week): transient nominal increase
- urinary excretion of electrolytes (potassium, chloride, calcium, magnesium, inorganic phosphorus) ([6]; canagliflozin-treated groups compared with the placebo group): No remarkable changes were observed
- 24-h urine volume ([7]; Day 1, canagliflozin groups): slightly increased
- change in urine osmolality over time from baseline ([7]; Day 1, canagliflozin-treated groups): trend toward an increase
- pulse rate and incidence of orthostatic hypotension ([7]; data not shown): No increases were observed
- hematocrit level ([7]; during the study period): remained unchanged
- serum osmolality ([7]; during the treatment period): maintained constant
- mean systolic and diastolic blood pressures ([7]; groups that received ≥100 mg): tended to decrease

SMILES: NS(=O)(=O)c1cc2c(cc1Cl)N=CNS2(=O)=O [chlorothiazide]
- persistence of diuretic effects [8]: about 1 week
